How the values were obtained:
Type in all cases: functional, cell-based
HCT cell line [1] = experiment: Cytotoxicity against wild type p21 gene in human colon tumor 116 (HCT 116) cell lines was determined
In short: (§1)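 HCT 116 wild-type and isogenic p53- or p21-disrupted lines (McCoy's 5A, 10% FBS) seeded at 3.0 × 10^3/well, adhered 24 h, then treated at varying concentrations for 48 h, eight replicates, DMSO controls. Viability by MTS, absorbance 490 nm after 2–3 h, expressed as % of same-plate DMSO control; EC50 fitted from log concentration–response curve; done twice.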

HCT cell line [2] = experiment: Cytotoxicity against wild type p53 gene in human colon tumor 116 (HCT 116) cell lines was determined; in short: as §1
HCT cell line [3] = experiment: Cytotoxicity against wild type p53-l- gene in human colon tumor 116 (HCT 116) cell lines was determined; in short: as §1
HCT cell line [4] = experiment: Cytotoxicity against wild type p21-l- gene in human colon tumor 116 (HCT 116) cell lines was determined; in short: as §1
RKO [5] = experiment: Cytotoxicity against human RKO-E6 cell line; conditions: RKOE6
In short: (§2)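 RKO and RKO-E6 cells (DMEM, 10% FBS, 37 °C, 5% CO2) seeded at 5.0 × 10^3/well, adhered 24 h, then exposed to varying concentrations for 48 h, eight replicates, DMSO controls. MTS conversion read at 490 nm after 2–3 h; growth as % of same-plate DMSO control; EC50 from concentration–response curve. Assay run twice.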

RKO [6] = experiment: Cytotoxicity against human RKO cell line; in short: as §2

| Compound | EC50 (HCT cell line [1]) [nM] | EC50 (HCT cell line [2]) [nM] | EC50 (HCT cell line [3]) [nM] | EC50 (HCT cell line [4]) [nM] | EC50 (RKO [5]) [nM] | EC50 (RKO [6]) [nM] |
| --- | --- | --- | --- | --- | --- | --- |
| CCCCC/C=C\C[C@@]1(O)C=C(Cl)C(=O)[C@@H]1[C@@H](OC(C)=O)[C@H](OC(C)=O)[C@H](CCCC(=O)OC)OC(C)=O | 47 | 40 | 40 | 40 | – | – |
| CCCCC/C=C\C[C@@]1(O)C=C(Cl)C(=O)[C@@H]1C[C@H](OC(C)=O)[C@H](CCCC(=O)OC)OC(C)=O | 330 | 340 | 360 | 320 | 470 | 440 |
| CC/C=C/C/C=C\C[C@@]1(O)C=C(Cl)C(=O)/C1=C/[C@H](OC(C)=O)[C@H](CCCC(=O)OC)OC(C)=O | 290 | 320 | 370 | 300 | – | – |
| CCCCC/C=C\C[C@@]1(O)C=C(Cl)C(=O)/C1=C/[C@H](OC(C)=O)[C@H](CCCC(=O)OC)OC(C)=O [PUNAGLANDIN 4] | 340 | 330 | 350 | 280 | 370 | 310 |
